From paper PMC2194103 (The Journal of Experimental Medicine, 2002)

What was measured:
[1] = test system: peripheral CD4+ T cells of the 1B6 transgenic mouse; experiment: Proliferation of naive ex-vivo 1B6 TCR transgenic T cells; type: cell-based; conditions: LNCs from 1B6 TCR transgenic mouse, [3H]thymidine added after 48 h; Fig. 1
In short: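 Lymph node cells from a 1B6 TCR transgenic mouse were stimulated in culture with different peptide ligands. Per the general proliferation method, cultures were run in triplicate. After 48 h, [3H]thymidine (1 μCi/well) was added for the final 16 h before harvest. Incorporation was read by scintillation counting.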

I-A^s = target: T1, I-A^s (Mus musculus, UniProt P06345+P14437); conditions: binding to I-A^s relative to W144 (1.0); cited from earlier work
T1 sequence (P14437 1-233): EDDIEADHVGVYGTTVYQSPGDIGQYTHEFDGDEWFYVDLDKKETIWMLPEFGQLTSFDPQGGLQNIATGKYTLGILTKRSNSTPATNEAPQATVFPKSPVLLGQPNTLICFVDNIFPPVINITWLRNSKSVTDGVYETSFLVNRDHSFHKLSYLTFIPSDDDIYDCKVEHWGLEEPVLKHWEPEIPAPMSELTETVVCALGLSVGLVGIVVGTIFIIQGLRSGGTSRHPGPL
T1 sequence (P06345 28-263): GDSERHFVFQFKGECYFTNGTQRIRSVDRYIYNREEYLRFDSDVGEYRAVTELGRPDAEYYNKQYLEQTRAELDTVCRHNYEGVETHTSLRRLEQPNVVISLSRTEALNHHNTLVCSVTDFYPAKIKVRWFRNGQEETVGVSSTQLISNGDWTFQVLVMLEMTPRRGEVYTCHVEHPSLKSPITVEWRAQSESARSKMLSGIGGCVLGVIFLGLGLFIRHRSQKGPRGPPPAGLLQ

Q1.1B6 T cell clone = conditions: representative experiment; cited from earlier work
[2] = test system: CD4+ 1B6 Rag2−/− T cell lines; experiment: Cytokine ELISA on 1B6 T cell lines; type: cell-based, mouse; conditions: supernatants after 40 h, Fig. 3

Sequence | Stimulatory potential for proliferation (hierarchy of response) [1] | Relative MHC binding (I-A^s) | Cytokine IFN-γ (Q1.1B6 T cell clone) | Cytokine IL-2 (Q1.1B6 T cell clone) | Cytokine IL-4 (Q1.1B6 T cell clone) | Cytokine TNF-α (Q1.1B6 T cell clone) | Secretion of IL-2 by desensitized cells [2]
HSLGKQLGHPDKF [Ligand Q144] | agonist | 0.6 | 9,052 pg/ml | <50 pg/mL | 200 pg/mL | <50 pg/mL | 
HSLGKLLGHPDKF [Ligand L144] | superagonist ligand | 0.8 |  |  | 390 pg/mL | 420 pg/mL | selectively blunted
HSLGKWLGHPDKF [Ligand W144, reference compound] | weaker ligand | 1.0 | 420 pg/mL | <50 pg/mL | <50 pg/mL | <50 pg/mL | 
